# Activity calls are given as the source filed them. The rule behind the calls is not given here.
# Tests used:
# [1] = test system: Plasmodium berghei; test: Antimalarial activity against Plasmodium berghei infected in C57BL/6 mouse cerebral malaria model infected with assessed as growth reduction at 20 mg/kg, ip bid measured after 4 days; type: functional, organism-based; details: time 4.0 day
# How it was run: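 Female C57BL/6 mice, 6 weeks old, infected i.p. with 10⁵ iRBC of GFP-expressing P. berghei ANKA. Treatment began 2h post-infection: i.p. 20mg/kg twice daily for 4 days, vehicle controls alongside; chloroquine 25mg/kg daily as positive control. Hydrochloride salt used. Parasitemia read daily by flow cytometry of 200,000 RBCs and confirmed on Giemsa smears. Mortality followed for 10 days. Single experiment, 5 mice per group.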
# [2] = biological target: T1, Protein deacetylase HDAC6 (Homo sapiens, UniProt Q9UBN7); test: Inhibition of human recombinant HDAC6 using Tosyl-Gly-ProLys(Ac)-AMC as substrate measured after 60 mins by fluorescence assay
# T1 sequence (Q9UBN7 whole entry): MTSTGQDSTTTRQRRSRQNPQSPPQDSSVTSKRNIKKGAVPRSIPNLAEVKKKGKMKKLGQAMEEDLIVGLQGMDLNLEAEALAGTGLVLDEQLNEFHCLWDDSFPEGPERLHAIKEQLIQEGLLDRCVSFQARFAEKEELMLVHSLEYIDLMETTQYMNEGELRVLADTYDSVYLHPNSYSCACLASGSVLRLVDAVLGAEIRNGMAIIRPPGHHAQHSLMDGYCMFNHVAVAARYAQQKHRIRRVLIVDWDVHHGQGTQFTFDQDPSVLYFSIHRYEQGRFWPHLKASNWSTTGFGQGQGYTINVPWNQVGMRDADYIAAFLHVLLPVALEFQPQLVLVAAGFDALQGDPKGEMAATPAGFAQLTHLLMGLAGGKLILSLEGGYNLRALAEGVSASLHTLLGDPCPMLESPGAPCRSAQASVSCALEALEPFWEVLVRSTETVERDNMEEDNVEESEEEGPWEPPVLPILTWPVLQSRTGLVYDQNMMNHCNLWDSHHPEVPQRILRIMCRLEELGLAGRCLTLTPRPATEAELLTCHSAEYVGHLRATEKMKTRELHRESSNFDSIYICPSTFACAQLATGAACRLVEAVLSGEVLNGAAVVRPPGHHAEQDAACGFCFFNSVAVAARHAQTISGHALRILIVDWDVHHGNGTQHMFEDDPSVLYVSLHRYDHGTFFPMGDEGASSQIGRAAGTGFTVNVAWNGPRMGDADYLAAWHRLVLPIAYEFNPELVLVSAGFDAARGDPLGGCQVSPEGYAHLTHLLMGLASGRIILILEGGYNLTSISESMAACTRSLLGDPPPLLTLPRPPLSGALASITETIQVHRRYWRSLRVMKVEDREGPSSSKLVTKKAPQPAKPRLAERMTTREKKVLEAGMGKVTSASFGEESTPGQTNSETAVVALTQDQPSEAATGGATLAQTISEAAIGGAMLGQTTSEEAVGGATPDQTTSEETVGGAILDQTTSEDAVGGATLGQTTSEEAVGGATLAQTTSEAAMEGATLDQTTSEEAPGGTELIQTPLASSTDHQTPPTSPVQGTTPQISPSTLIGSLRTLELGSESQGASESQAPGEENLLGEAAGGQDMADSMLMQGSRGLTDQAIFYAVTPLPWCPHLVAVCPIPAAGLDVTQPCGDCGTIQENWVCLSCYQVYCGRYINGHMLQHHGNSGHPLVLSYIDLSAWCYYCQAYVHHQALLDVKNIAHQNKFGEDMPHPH
# [3] = test system: Plasmodium berghei; test: Antimalarial activity against Plasmodium berghei infected in C57BL/6 mouse cerebral malaria model infected with assessed as increase in mouse survival days at 20 mg/kg, ip bid; type: functional, organism-based
# How it was run: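 Female C57BL/6 mice, 6 weeks old, infected i.p. with 10⁵ iRBC of GFP-expressing P. berghei ANKA. Dosing i.p. started 2h post-infection and ran 4 days: hydrochloride salt at 20mg/kg twice daily, vehicle control, or chloroquine 25mg/kg daily. Parasitemia measured daily by flow cytometry of 200,000 RBCs and confirmed by Giemsa smears. Parasitemia and mortality followed 10 days; n=5 mice/group, single experiment.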
# [4] = Stability in human plasma assessed as parent compound remaining after 2 hrs; type: ADME, cell-free; details: read-out: Stability
# [5] = test system: Plasmodium falciparum; test: Antiplasmodial activity against Plasmodium falciparum NF54 assessed as reduction in growth in intraerythrocytic development cycle at 10 times of IC50 concentration incubated for 6 hrs measured after 72 hrs of post synchronization […]; type: functional, organism-based
# How it was run: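 NF54 asexual parasites tightly synchronized to 0–3hpi. Exposed for 6h at 3× or 10× IC50, starting at 0, 6, 12, 18, 24, 30, 36 or 42hpi. Cells then pelleted, washed in RPMI and returned to culture. Parasitemia counted at 72h post-synchronization on Giemsa-stained thin smears. Survival expressed relative to DMSO. Three independent experiments, one well per condition.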
# [6] = biological target: Histone deacetylase (Homo sapiens) (UniProt Q13547+O15379+Q9UBN7+Q92769+Q9UQL6+Q8WUI4+Q9BY41+Q96DB2+P56524+Q9UKV0+Q969S8); test: Inhibition of human HDAC activity using nuclear extract of HeLa cells assessed as inhibition of acetylation; type: tissue-based
# How it was run: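 HeLa nuclear extract (3x10⁻³mg) incubated with compound and 43 µM Tosyl-Gly-Pro-Lys(Ac)-AMC. Buffer: 25mM Tris-HCl pH 8, 140mM NaCl, 3mM KCl, 1mM MgCl₂. Run 45 min at 37°C, then trypsin (1mg/mL) 15min at RT, then ethanol. AMC fluorescence read at ex 380/em 460nm. Background subtracted; data normalized to DMSO. Duplicates in ≥2 independent experiments.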
# [7] = test system: Plasmodium falciparum; test: Inhibition of Plasmodium falciparum HDAC activity using nuclear extract assessed as inhibition of acetylation at 1 to 10 uM; details: dose 1-10 µM
# How it was run: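 P. falciparum protein extract (3x10⁻³mg) incubated with compound and 43 µM Tosyl-Gly-Pro-Lys(Ac)-AMC. Buffer: 25mM Tris-HCl pH 8, 140mM NaCl, 3mM KCl, 1mM MgCl₂. Run 45 min at 37°C, then trypsin 15min at RT, then ethanol. Fluorescence read at ex 380/em 460nm. Normalized to DMSO. Duplicates in ≥2 independent experiments.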
# [8] = test system: Plasmodium falciparum; test: Antiplasmodial activity against synchronized Plasmodium falciparum NF54 assessed as effect on ring stage parasite growth in intraerythrocytic development cycle at 10 times IC50 concentration incubated upto 48 hrs measured after 72 hrs of post synchronization by SYBR Green 1 assay; type: functional, organism-based; details: time hrs <=48
# [9] = test system: HL-60; test: Cytotoxicity against human HL-60 cells assessed as inhibition of cell proliferation at 32 uM measured after 72 hrs by ATPlite assay; type: functional
# How it was run: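 Cells exposed to compound for 72h; viability read by ATPlite. DMSO control. Technical triplicates, at least two biological replicates. IC50 interpolated from the curves.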
# [10] = biological target: DNA (cytosine-5)-methyltransferase 3A (Homo sapiens) (UniProt Q9Y6K1); test: Inhibition of human DNMT3A methylation
# [11] = test system: Plasmodium falciparum; test: Inhibition of Plasmodium falciparum DNMT activity using nuclear extract assessed as DNA methylation at 32 uM
# How it was run: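 P. falciparum nuclear extracts tested at 32 µM compound, or the equivalent DMSO. DNA methylation activity normalized to the DMSO sample. Triplicates in two independent experiments.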
# Chain of DNA (cytosine-5)-methyltransferase 3A (Homo sapiens) (Q9Y6K1 whole entry, looked up): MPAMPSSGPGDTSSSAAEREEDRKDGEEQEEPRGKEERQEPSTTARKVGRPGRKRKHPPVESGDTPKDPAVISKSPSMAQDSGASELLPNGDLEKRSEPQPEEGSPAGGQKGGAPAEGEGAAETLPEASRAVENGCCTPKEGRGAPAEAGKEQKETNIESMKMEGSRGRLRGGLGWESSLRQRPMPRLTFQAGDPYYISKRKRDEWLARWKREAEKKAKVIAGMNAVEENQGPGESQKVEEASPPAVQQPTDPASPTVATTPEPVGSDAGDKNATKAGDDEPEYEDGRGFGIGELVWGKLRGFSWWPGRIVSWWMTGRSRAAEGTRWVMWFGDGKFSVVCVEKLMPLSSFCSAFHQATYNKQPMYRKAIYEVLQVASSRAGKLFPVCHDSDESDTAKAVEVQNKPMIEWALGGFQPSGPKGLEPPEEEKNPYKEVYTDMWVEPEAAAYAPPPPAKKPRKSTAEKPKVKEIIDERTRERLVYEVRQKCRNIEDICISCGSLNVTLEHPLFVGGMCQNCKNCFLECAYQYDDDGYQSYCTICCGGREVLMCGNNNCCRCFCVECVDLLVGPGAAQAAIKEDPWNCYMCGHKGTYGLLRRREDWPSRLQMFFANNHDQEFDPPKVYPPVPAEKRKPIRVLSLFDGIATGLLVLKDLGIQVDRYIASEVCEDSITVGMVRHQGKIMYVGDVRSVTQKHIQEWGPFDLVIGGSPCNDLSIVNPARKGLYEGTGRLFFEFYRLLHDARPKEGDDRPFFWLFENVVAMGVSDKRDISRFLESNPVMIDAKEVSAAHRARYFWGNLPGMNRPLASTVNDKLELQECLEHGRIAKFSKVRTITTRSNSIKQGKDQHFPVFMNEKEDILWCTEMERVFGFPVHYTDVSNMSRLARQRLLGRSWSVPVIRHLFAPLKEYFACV
Structure (SMILES),Activity [1],IC50 [2],Survival [3],remaining at 2 h [4],Activity [5],inhibition [6],Activity [7],Activity [8],inhibition at 32 µM [9],inhibition [10],Activity [11]
O=C(CCCCCCC(=O)Nc1ccc(C(=O)NC2CCNCC2)cc1)NO,Active,19 nM,Active,85%,–,–,–,–,–,–,–
CCN(CC)CCNC(=O)c1ccc(NC(=O)CCCCCCC(=O)NO)cc1,–,14 nM,–,–,inactive,Active,Active,inactive,65%,inactive,inactive

# — ChEMBL document CHEMBL5034012, “Procainamide-SAHA Fused Inhibitors of hHDAC6 Tackle Multidrug-Resistant Malaria Parasites” (J Med Chem, 2021)
